Measured values as given in paper PMC12531995 (RSC Advances, 2025).
Marks after values point to notes of the source that are not given here.

Tests used:
[1] = test system: carrageenan-induced paw edema in rats; details: cited from earlier work
[2] = test system: PTZ-induced seizures in mice; assay: Pentylenetetrazol; assay type: in vivo; details: Mus musculus, po, 24 h, read-out: 24 h mortality
In short: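 Mice were randomised into ten groups of ten. Animals were dosed orally, with 0.5% carboxymethyl cellulose as the negative-control vehicle. Seizures were then induced by intraperitoneal pentylenetetrazol at a convulsive dose of 85 mg kg−1.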

[3] = test system: pilocarpine-induced seizures in mice; assay: Pilocarpine-induced seizure; assay type: in vivo
In short: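 Male mice, n = 10 per group. Vehicle (0.5% CMC) or test compound (20 mg kg−1) given orally 30 min before pilocarpine (300 mg kg−1, i.p.) to induce status epilepticus. Valproic acid reference was 300 mg kg−1 orally, 30 min prior. Non-epileptic controls got vehicle only. Scored latency to forelimb clonus (stage 3), severity at 30, 60, 90 and 120 min, and 24 h survival. Mean ± SD.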

SMILES	Paw thickness difference, 1st hour ([1]; 1st hour post-carrageenan, oral, mean ± SD, n = 6) [mm]	Percentage of inhibition of paw thickness, 1st hour ([1]; 1st hour, vs carrageenan group) [%]	Paw thickness difference, 2nd hour ([1]; 2nd hour post-carrageenan, oral, mean ± SD, n = 6) [mm]	Percentage of inhibition of paw thickness, 2nd hour ([1]; 2nd hour, vs carrageenan group) [%]	Paw thickness difference, 3rd hour ([1]; 3rd hour post-carrageenan, oral, mean ± SD, n = 6) [mm]	Percentage of inhibition of paw thickness, 3rd hour ([1]; 3rd hour, vs carrageenan group) [%]	Paw thickness difference, 4th hour ([1]; 4th hour post-carrageenan, oral, mean ± SD, n = 6) [mm]	Percentage of inhibition of paw thickness, 4th hour ([1]; 4th hour, vs carrageenan group) [%]	Paw thickness difference, 5th hour ([1]; 5th hour post-carrageenan, oral, mean ± SD, n = 6) [mm]	Percentage of inhibition of paw thickness, 5th hour ([1]; 5th hour, vs carrageenan group) [%]	weight gain (paw) ([1]; 5 hour mark) [%]	Paw weight increase ([1]; right vs left paw, mean ± SD, n = 6)	mortality at 20 mg/kg [2] [%]	24 h Survival ([3]; compounds 20 mg kg^−1, valproic acid 300 mg kg^−1 orally, mice n = 10) [%]	Onset (latency to forelimb clonus, stage 3) ([3]; mice n = 10, compounds 20 mg kg^−1 orally, valproic acid 300 mg kg^−1 orally, 30 minutes before pilocarpine 300 mg kg^−1 i.p., mean ± SD)	Reduction of final seizure severity ([3]; vs pilocarpine group, 120 min) [%]
Cc1ccc(-c2cc(C(F)(F)F)nn2-c2ccc(S(N)(=O)=O)cc2)cc1 [Celecoxib]	1.4 ± 0.38	29.31	2.36 ± 0.51	28.34	2.83 ± 0.43	33	3.01 ± 0.57	40.39	3.10 ± 0.23	41.65	68.15	29.95 ± 2.20^ab %				
CCCC(CCC)C(=O)O [Valproic acid (VI), valproic acid]													30	60	10.65 ± 0.52^a mins	60
